An excerpt weighted towards active compounds, which were near 4.2% of everything screened.
Mot1-301 SUMO: inhibitors of SUMOylation pathway: yeast Mot1-301 growth rescue. S. cerevisiae Mot1-301 growth rescue, ATP luminescence, 38.5C; percent above DMSO median, 100 means doubled. growth rescue, % at 18.8 µM. 320,000 tested, 1% active;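 active = every valid replicate shows activation above 250% relative to neutral control wells; inactive = the rest, any valid replicate at or below 250%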;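 also: OY570 slx delta 5 strain wells were the positive control but not used for scaling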
AI-2 QS mod: modulates the Vibrio harveyi AI-2 quorum sensing system. Vibrio harveyi JMH597 AI-2 luminescence/OD600 ratio, 9 h; stronger effect = lower value; strain lacks LuxN and CqsS sensors; 0 = neutral-control median. 300,000 tested, 0.4% active. activity change, % at 7.5 µM; in the data active = activity change below about -75%, passing the limit was not always enough; inconclusive = no clear call, values can overlap the other calls;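 also: luminescence divided by OD600 gain over 9 h not by final OD600 alone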
KCNQ1 pot: human KCNQ1 channel potentiation or activation. P51787. CHO-K1 KCNQ1, thallium flux FluxOR fluorescence; stronger effect = higher value. B-score at 10 µM. 310,000 tested, 0.35% active. AID 2648;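 active = fluorescence ratio B-score, a plate-corrected score, at least three library SD, with initial intensity B-score within 5 SD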
Target sequence (P51787 whole entry, looked up): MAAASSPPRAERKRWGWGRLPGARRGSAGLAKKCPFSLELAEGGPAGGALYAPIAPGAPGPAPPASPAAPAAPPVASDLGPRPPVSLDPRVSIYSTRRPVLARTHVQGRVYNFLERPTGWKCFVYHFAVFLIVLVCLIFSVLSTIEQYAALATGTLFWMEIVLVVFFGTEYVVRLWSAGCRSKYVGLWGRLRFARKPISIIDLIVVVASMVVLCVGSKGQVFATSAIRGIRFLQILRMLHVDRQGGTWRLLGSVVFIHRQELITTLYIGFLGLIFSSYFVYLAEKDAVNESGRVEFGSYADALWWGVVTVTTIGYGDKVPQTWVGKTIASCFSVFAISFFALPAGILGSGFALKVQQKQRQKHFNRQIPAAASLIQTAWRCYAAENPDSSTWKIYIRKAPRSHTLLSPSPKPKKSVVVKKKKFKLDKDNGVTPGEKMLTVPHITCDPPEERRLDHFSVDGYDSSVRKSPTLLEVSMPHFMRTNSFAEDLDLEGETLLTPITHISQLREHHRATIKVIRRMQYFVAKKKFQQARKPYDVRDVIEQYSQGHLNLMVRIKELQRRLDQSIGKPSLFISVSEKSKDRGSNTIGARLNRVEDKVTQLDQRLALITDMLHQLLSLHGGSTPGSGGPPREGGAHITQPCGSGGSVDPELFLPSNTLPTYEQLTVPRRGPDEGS
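System: Stable KCNQ1 CHO-K1 line | Incubation: 90 min dye loading and 20 min compound exposure, both at room temperature | Measure: Ratio B score | Medium: Assay buffer for compound exposure, DMSO matched across wells | Compound dosing: Single-concentration screen | Probe or stimulus: K+/Tl+ depolarizing stimulus | Measured by: Kinetic FluxOR fluorescence, 10 s baseline plus 110 s post-stimulus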
Cl transport mod: modulators of human KCC2 chloride dependent transport; AID 1456; B-score of Tl+ flux slope (higher = more flux/activation; lower = inhibition) at 10 µM; 190,000 tested, 2.2% active; KCC2 cells, thallium flux FluoZin-2 fluorescence; Q9H2X9;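 active = thallium flux slope and its plate-corrected score both differing from the plate sample mean at a set confidence after two filtering rounds, in either direction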;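 also: slope of fluorescence scaled to starting intensity during 10 to 20 s after thallium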
hERG protect: shields human hERG channel from block by proarrhythmic agents. Q12809. CHO-hERG, FluxOR thallium flux, dofetilide IC70 present. activation (rescue from dofetilide block), less the hit threshold, % at 10 µM. 310,000 tested, 0.51% active. AID 1511;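 active = activation above the mean of controls blocked by dofetilide plus 5 SD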;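 also: thallium influx through hERG after potassium depolarization seen as dye fluorescence rise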
KCNQ1 block: blocks the human KCNQ1 potassium channel; P51787; CHO-K1 KCNQ1, FluxOR thallium flux fluorescence; stronger effect = higher value; B-score at 10 µM; 310,000 tested, 1.3% active; AID 2642;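 active = compounds whose thallium flux B-score, printed positive for inhibition, exceeds three library SD while starting fluorescence stays within three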;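 also: channel opened by potassium depolarization with thallium stimulus after 20 min compound exposure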
Active calls of the source: *.

Screening COc1ccc(OC)c(CCNC(=O)Cn2sc3nc(C)cc(C)c3c2=O)c1 returned Mot1-301 SUMO -16, AI-2 QS mod 16, KCNQ1 pot inactive, Cl transport mod 0.035, hERG protect -41 and KCNQ1 block 6*.
For COc1ccc(C(=O)NNC(=S)NC(=O)c2cccc([N+](=O)[O-])c2)cc1 the results were Mot1-301 SUMO -35, AI-2 QS mod -85*, KCNQ1 pot inactive, hERG protect -7 and KCNQ1 block inactive.
`CN(C)N1C(N)=C(C#N)C(c2cccs2)C2=C1CCCC2=O` (stereo not drawn) gave Mot1-301 SUMO 277, AI-2 QS mod -2, KCNQ1 pot inactive, Cl transport mod -0.14, hERG protect -6 and KCNQ1 block inactive.
`Cc1ccc2c(c1)N(CC(=O)NCCCN1C(C)CCCC1C)C(=O)c1cccnc1O2` (stereo not drawn) gave Mot1-301 SUMO -14, AI-2 QS mod 2, KCNQ1 pot inactive, hERG protect -4 and KCNQ1 block inactive.
Screening OCCCNc1nc(-c2ccccc2)c2cc(Br)ccc2n1 returned Mot1-301 SUMO 826*, AI-2 QS mod 18, KCNQ1 pot inactive, hERG protect -7 and KCNQ1 block inactive.
`CCC(=O)N(CCc1ccccc1)Cc1cc2cc3c(cc2[nH]c1=O)OCO3` gave Mot1-301 SUMO 8, AI-2 QS mod 29, KCNQ1 pot inactive, hERG protect -11 and KCNQ1 block inactive.
For O=C(O)c1cnn(-c2ccccc2)c1-c1ccncc1 the results were Mot1-301 SUMO 322*, AI-2 QS mod 20, KCNQ1 pot inactive, hERG protect -2 and KCNQ1 block inactive.
Cc1c(N=N/C(C(=O)Nc2ccccc2)=C(/O)c2ccccc2)c(=O)n(-c2ccccc2)n1C was read as Mot1-301 SUMO 7, AI-2 QS mod 36, KCNQ1 pot inactive, Cl transport mod -0.79, hERG protect -18 and KCNQ1 block 9*.
For CCn1c(SCC(=O)Nc2nc3ccccc3s2)nnc1-c1ccc(OC)cc1 the results were Mot1-301 SUMO 343*, AI-2 QS mod 13, KCNQ1 pot inactive, hERG protect -7 and KCNQ1 block inactive.
`COc1ccc(/C=C(\C#N)C(=O)OCC(=O)Nc2ccc(C(C)(C)C)cc2)cc1` gave AI-2 QS mod 33, KCNQ1 pot inactive, Cl transport mod 0.43, hERG protect -14 and KCNQ1 block 7*.
Screening CN(C)CCCNC(=O)c1cc(S(=O)(=O)N2CCOCC2)ccc1F returned Mot1-301 SUMO -8, AI-2 QS mod 8, KCNQ1 pot inactive, Cl transport mod -0.1, hERG protect -6 and KCNQ1 block inactive.
For CN1C(=O)c2cccc3c(N(C)C)ccc(c23)C1=O the results were Mot1-301 SUMO 52, AI-2 QS mod 1, KCNQ1 pot inactive, hERG protect -16 and KCNQ1 block 6*.
For O=C(NC(=S)Nc1nc2ccccc2s1)c1cccs1 the results were Mot1-301 SUMO 173, AI-2 QS mod 19, KCNQ1 pot 54*, Cl transport mod 72*, hERG protect 52* and KCNQ1 block inactive.
For O=C(/C=C/c1c(Cl)cccc1Cl)NCc1ccco1 the results were Mot1-301 SUMO -13, AI-2 QS mod 14, KCNQ1 pot inactive, Cl transport mod -0.7, hERG protect -6 and KCNQ1 block inactive.
CN1CCN(c2ncc(CN3C(=O)c4ccccc4C3=O)s2)CC1 was read as Mot1-301 SUMO -10, AI-2 QS mod 1, KCNQ1 pot inactive, Cl transport mod -0.36, hERG protect 5.9* and KCNQ1 block inactive.
For CCC(CC)c1ncc[nH]1 the results were Mot1-301 SUMO -11, AI-2 QS mod 7, KCNQ1 pot inactive, Cl transport mod -0.078, hERG protect 2 and KCNQ1 block inactive.
Screening CCOc1ccc(CCNC(=O)c2cc(-c3ccccc3)c(N3CCOCC3)s2)cc1OCC returned Mot1-301 SUMO 44, KCNQ1 pot inactive, hERG protect -5 and KCNQ1 block 6*.
Screening COc1ccccc1/C=C/C(=O)c1cc(Br)ccc1OC(=O)c1ccco1 returned Mot1-301 SUMO -13, AI-2 QS mod -11, KCNQ1 pot inactive, Cl transport mod 1.7, hERG protect 5.0* and KCNQ1 block inactive.
`O=C(Cn1cnc([N+](=O)[O-])n1)NCc1ccccc1` gave Mot1-301 SUMO -16, AI-2 QS mod 25, KCNQ1 pot inactive, hERG protect -5 and KCNQ1 block inactive.
`CCSc1nnc(NC(=O)c2ccccn2)s1` gave Mot1-301 SUMO 58, AI-2 QS mod -121*, KCNQ1 pot inactive, Cl transport mod 2.3, hERG protect -2 and KCNQ1 block inactive.
`COc1ccc(C(=O)NC2CC2)cc1OC1CCN(Cc2ccc(NC(C)=O)cc2)CC1` gave AI-2 QS mod 28, KCNQ1 pot inactive, hERG protect -5 and KCNQ1 block inactive.
`COc1cc(/C=C(/C#N)C(=O)Nc2ccccc2)ccc1OCc1ccc(C(=O)O)cc1` gave Mot1-301 SUMO 1, AI-2 QS mod 26, KCNQ1 pot inactive, Cl transport mod -3, hERG protect -3 and KCNQ1 block inactive.
For CCC(=O)N(CCC(Cc1ccccc1)c1ccc2c(c1)OCO2)Cc1ccccc1F (stereo not drawn) the results were Mot1-301 SUMO -4, AI-2 QS mod 7, KCNQ1 pot inactive, Cl transport mod 0.62, hERG protect -11 and KCNQ1 block 9*.
COc1ccc(-c2nc(-c3cccs3)c(-c3cccs3)[nH]2)cc1OC was read as AI-2 QS mod -2, KCNQ1 pot inactive, Cl transport mod -0.72, hERG protect -12 and KCNQ1 block 7*.
`CC1(C)Oc2ccc3ccc(=O)oc3c2/C(=C/Nc2ccccc2)C1=O` gave Mot1-301 SUMO 6, AI-2 QS mod 0, KCNQ1 pot inactive, hERG protect -11 and KCNQ1 block inactive.
CC(C)(C)C(=O)CSc1ccc(S(=O)(=O)N2CCN(Cc3ccccc3)CC2)cn1 was read as Mot1-301 SUMO -19.
FC(F)Sc1ccc(NC(=S)NC(c2ccccc2)c2ccccc2)cc1 was read as Mot1-301 SUMO -14, AI-2 QS mod 14, KCNQ1 pot inactive, Cl transport mod 1.1, hERG protect -43 and KCNQ1 block 11*.
COC(=O)c1c(NC(=O)CSc2nnc(C)c(=O)[nH]2)sc(C)c1C was read as Mot1-301 SUMO -12, AI-2 QS mod 35, KCNQ1 pot inactive, Cl transport mod -1.4, hERG protect -9 and KCNQ1 block inactive.

Compound activity deposited in PubChem BioAssay by several laboratories.
